KCNQ1 act: human KCNQ1 channel potentiation or activation | CHO-K1 KCNQ1, thallium flux FluxOR fluorescence; hits give high values | B-score at 10 µM | 310,000 tested, 0.35% active | AID 2648;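 active means fluorescence ratio B-score, a plate-corrected score, at least three library SD, with initial intensity B-score within 5 SD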
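Test system: CHO-K1 cells stably expressing KCNQ1 / Medium: assay buffer / Also added: depolarizing K+/Tl+ stimulus, K2SO4 and Tl2SO4 each 12.5 mM in 5x stock / Incubation: 90 min dye loading and 20 min compound exposure, both at room temperature / Signal: thallium influx via FluxOR fluorescence, kinetic imaging / Evaluation: B score of baseline-normalized fluorescence ratio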
KCNQ1 inh: inhibitors of human KCNQ1 potassium channel; P51787; CHO-K1 KCNQ1, FluxOR thallium flux fluorescence; hits give high values; B-score at 10 µM; 310,000 tested, 1.3% active;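 active means compounds whose thallium flux B-score, printed positive for inhibition, exceeds three library SD while starting fluorescence stays within three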;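 further: channel opened by potassium depolarization with thallium stimulus after 20 min compound exposure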
KCNK9 inh: inhibitors of human KCNK9 two-pore domain potassium channel | Q9NPC2 | HEK293 KCNK9, FluxOR thallium flux fluorescence; hits give low values | B-score at 10 µM | 310,000 tested, 1.2% active | AID 488922;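 active means ratio B-score over 3 SD below the library mean, with starting fluorescence within 5 SD of its mean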;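 further: negative B-score means less thallium flux so channel inhibition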
hERG protect: shields human hERG channel from block by proarrhythmic agents | Q12809 | CHO-hERG, FluxOR thallium flux, dofetilide IC70 present | activation (rescue from dofetilide block), less the hit threshold, % at 10 µM | 310,000 tested, 0.51% active | AID 1511;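 active means activation above the mean of controls blocked by dofetilide plus 5 SD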;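 further: thallium influx through hERG after potassium depolarization seen as dye fluorescence rise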
KCNK3 inh: human KCNK3 channel inhibition, primary screen. O14649. AID 602410. CHO-KCNK3 thallium flux, FluxOR fluorescence; hits give low values. 340,000 tested, 0.84% active. B-score at 10 µM;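 active means B-score under library mean minus 4 SD, starting fluorescence ratio at most library mean plus 5 SD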;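 further: more negative B-score means stronger inhibition of thallium flux through KCNK3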
KCC2 mod: modulates chloride dependent transport by human KCC2; Q9H2X9; KCC2 cells, thallium flux FluoZin-2 fluorescence; B-score of Tl+ flux slope (higher = more flux/activation; lower = inhibition) at 10 µM; 190,000 tested, 2.2% active; AID 1456;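 active means thallium flux slope and its plate-corrected score both differing from the plate sample mean at a set confidence after two filtering rounds, in either direction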;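 further: slope of fluorescence scaled to starting intensity during 10 to 20 s after thallium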
KCNK9 block conf: confirmation of human KCNK9 potassium channel inhibitors; 4,900 tested, 43% active; HEK293 KCNK9 cells, FluxOR thallium flux fluorescence; shares compounds with KCNK9 inh; inhibition, % at 10 µM;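 active means thallium signal inhibited by more than 5 SD of the compound-free buffer control wells, on both duplicate plates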;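 further: 0% = assay buffer control wells without compound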
Kir2-1 spec: tests whether KCNK9 modulators also affect mouse Kir2.1; shares compounds with KCNK9 inh; Kir2.1 cells, FluxOR thallium flux fluorescence; inhibition, % at 10 µM; 4,900 tested, 4% active; AID 492993;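 active means thallium signal drop more than 5 SD beyond the mean of the no-compound control wells, seen in both duplicate plates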;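 further: signal is fluorescence rise after thallium addition divided by baseline fluorescence; plate controls were assay buffer only for no effect and full block by chlorpromazine control for full effect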
Target sequence (P35561 whole entry, looked up): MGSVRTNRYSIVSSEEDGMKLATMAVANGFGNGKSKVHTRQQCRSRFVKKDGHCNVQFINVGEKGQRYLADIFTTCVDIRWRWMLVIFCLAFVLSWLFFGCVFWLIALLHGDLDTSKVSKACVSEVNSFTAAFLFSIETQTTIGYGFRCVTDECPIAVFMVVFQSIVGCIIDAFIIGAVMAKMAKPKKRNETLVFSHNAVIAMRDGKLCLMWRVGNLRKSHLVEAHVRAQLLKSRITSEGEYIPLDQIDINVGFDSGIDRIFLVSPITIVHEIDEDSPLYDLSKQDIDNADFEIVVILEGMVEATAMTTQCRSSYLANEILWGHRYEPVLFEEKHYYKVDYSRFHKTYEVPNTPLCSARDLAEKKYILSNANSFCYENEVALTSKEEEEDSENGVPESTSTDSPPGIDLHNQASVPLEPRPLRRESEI
KCNK9 uninduced: second check of KCNK9 modulator effects in non-induced HEK293 cells; inhibition, % at 10 µM; FluxOR thallium flux; 4,900 tested, 40% active; shares compounds with KCNK9 inh;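 active means thallium signal drop beyond 5 SD of the untreated control mean, on both duplicate plates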;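 further: plate controls were buffer only IC0 wells for no effect and SID17386958 at its maximal inhibitory level for full effect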
* = called active by the depositor. A selection: hits, their analogues and other compounds. The true share with any hit is near 4.1%.

What do the screens show for `COc1ccc(/C=N/Nc2nc(-c3ccc(C)cc3)c(NC(C)=O)s2)cc1`?
KCNQ1 act: inactive; KCNQ1 inh: inactive; KCNK9 inh: inactive; hERG protect: -4.2; KCNK3 inh: inactive; KCC2 mod: -0.514

How did CC1CCN(C(=O)/C=C/c2ccc(C(C)(C)C)cc2)CC1 do in these assays?
KCNQ1 act: inactive; KCNQ1 inh: inactive; KCNK9 inh: -9.04*; hERG protect: -14.5; KCNK3 inh: inactive; KCC2 mod: -0.938; KCNK9 block conf: 62.5%*; Kir2-1 spec: inactive; KCNK9 uninduced: 50.0%*

Results for CCOC(=O)/C(=N\Nc1ccccc1Cl)N1CCN(c2ccccc2OC)CC1 ?
KCNQ1 act: inactive; KCNQ1 inh: inactive; KCNK9 inh: -10*; hERG protect: -11.4; KCNK3 inh: inactive; KCC2 mod: -0.0733; KCNK9 block conf: 32.0%*; Kir2-1 spec: inactive; KCNK9 uninduced: 29.0%*

How did CC(=O)Nc1ccc(S(=O)(=O)Oc2cccc(N3C(=O)C4CCCCC4C3=O)c2)cc1 (stereo not drawn) do in these assays?
KCNQ1 act: inactive; KCNQ1 inh: inactive; KCNK9 inh: inactive; hERG protect: -18.8; KCNK3 inh: inactive; KCC2 mod: -0.319

Results for C=CCONC(=O)Cc1ccccc1 ?
KCNK3 inh: inactive

How did Cc1ccc2c(c1)N(C(=O)CCC(=O)Nc1ccccc1Cl)CC(C)O2 (stereo not drawn) do in these assays?
KCNQ1 act: inactive; KCNQ1 inh: inactive; KCNK9 inh: inactive; hERG protect: -11.2; KCNK3 inh: inactive; KCNK9 block conf: inactive; Kir2-1 spec: inactive; KCNK9 uninduced: inactive

What do the screens show for `CCOC(=O)CN(C(=O)COc1nc(-c2ccccc2)cc(C)c1C#N)c1ccc(C)cc1`?
KCNQ1 act: inactive; KCNQ1 inh: inactive; KCNK9 inh: inactive; hERG protect: -9.9; KCNK3 inh: inactive; KCC2 mod: 0.744; KCNK9 block conf: inactive; Kir2-1 spec: inactive; KCNK9 uninduced: inactive

How did COc1ccc(CCNC(=O)c2ccc(=O)[nH]c2)cc1OC do in these assays?
KCNQ1 act: inactive; KCNQ1 inh: inactive; KCNK9 inh: inactive; hERG protect: -5.0; KCNK3 inh: inactive

How did O/N=C1\CCCc2ccc3ccccc3c21 do in these assays?
KCNQ1 act: inactive; KCNQ1 inh: inactive; KCNK9 inh: inactive; hERG protect: -4.0; KCNK3 inh: inactive; KCC2 mod: -0.0431

What do the screens show for `COc1ccc(NC(=O)O/N=C2/CCCc3ccc(OC)cc32)cc1`?
KCNQ1 act: inactive; KCNQ1 inh: inactive; KCNK9 inh: -11.8*; hERG protect: -10.8; KCNK3 inh: inactive; KCC2 mod: -1.2; KCNK9 block conf: 66.5%*; Kir2-1 spec: 33.5%*; KCNK9 uninduced: 26.0%*

Results for Cc1ccc(C)c(NC(=O)c2ccccc2Sc2ccc([N+](=O)[O-])cc2Cl)c1 ?
KCNQ1 act: inactive; KCNQ1 inh: inactive; KCNK9 inh: -13.6*; hERG protect: -4.0; KCNK3 inh: inactive; KCC2 mod: -0.306; KCNK9 block conf: 61.0%*; Kir2-1 spec: inactive; KCNK9 uninduced: 47.0%*

How did Cc1cc(C(=O)O)ccc1-c1ccc(/C=N/n2cnnc2)o1 do in these assays?
KCNQ1 act: inactive; KCNQ1 inh: inactive; KCNK9 inh: inactive; hERG protect: -7.1; KCNK3 inh: inactive

How did CCCCNc1c(-c2ccc(SC(C)CC)c(OC)c2)nc2ccc(Cl)cn12 (stereo not drawn) do in these assays?
KCNK3 inh: inactive

Results for CCOc1ccc(NC(=O)c2cccc(NC3=NC4CS(=O)(=O)CC4S3)c2)cc1 (stereo not drawn) ?
KCNQ1 act: inactive; KCNQ1 inh: inactive; KCNK9 inh: inactive; hERG protect: -10.7; KCNK3 inh: inactive

How did O=C(NC1CCCCCC1)c1cc(S(=O)(=O)N2CCC3(CC2)OCCO3)ccc1F do in these assays?
KCNQ1 act: inactive; KCNQ1 inh: inactive; KCNK9 inh: inactive; hERG protect: -9.0; KCNK3 inh: inactive; KCNK9 block conf: inactive; Kir2-1 spec: inactive; KCNK9 uninduced: inactive

What do the screens show for `Cc1ccccc1OCCN1CCC(Cc2ccccc2)CC1`?
KCNQ1 act: inactive; KCNQ1 inh: inactive; KCNK9 inh: inactive; hERG protect: -14.2; KCNK3 inh: inactive; KCC2 mod: -0.887; KCNK9 block conf: inactive; Kir2-1 spec: inactive; KCNK9 uninduced: inactive

How did CC(Oc1ccc2ccc(=O)oc2c1)C(=O)N1CCOCC1 (stereo not drawn) do in these assays?
KCNQ1 act: inactive; KCNQ1 inh: inactive; KCNK9 inh: inactive; hERG protect: -14.5; KCNK3 inh: inactive

Results for Cc1cc(OCCn2nc(C(=O)O)c3ccccc3c2=O)ccc1C(C)C ?
KCNQ1 act: inactive; KCNQ1 inh: inactive; KCNK9 inh: inactive; hERG protect: -9.3; KCNK3 inh: inactive; KCNK9 block conf: inactive; Kir2-1 spec: inactive; KCNK9 uninduced: inactive

What do the screens show for `N#Cc1ccccc1Sc1ccccc1C(=O)OCC(=O)NC12CC3CC(CC(C3)C1)C2`?
KCNQ1 act: inactive; KCNQ1 inh: inactive; KCNK9 inh: -8.54*; hERG protect: -6.0; KCNK3 inh: inactive; KCC2 mod: -1.34; KCNK9 block conf: 47.5%*; Kir2-1 spec: inactive; KCNK9 uninduced: 30.0%*

How did C[C@@H]1NC(=O)OC1c1ccco1 (stereo partly drawn) do in these assays?
KCNK3 inh: inactive

Results for CCNCC(=O)N1c2ccccc2CCc2ccc(NC(=O)OC(C)C)cc21 ?
KCNQ1 act: inactive; KCNQ1 inh: inactive; KCNK9 inh: -12.9*; hERG protect: -9.0; KCNK3 inh: inactive; KCNK9 block conf: 65.5%*; Kir2-1 spec: inactive; KCNK9 uninduced: inactive

What do the screens show for `CCOc1ccc(CCNC(=O)CSc2nnnn2C)cc1OCC`?
KCNQ1 act: inactive; KCNQ1 inh: inactive; KCNK9 inh: -13.4*; hERG protect: -8.0; KCNK3 inh: inactive; KCC2 mod: 0.914; KCNK9 block conf: inactive; Kir2-1 spec: inactive; KCNK9 uninduced: inactive
